Source: ChEMBL document CHEMBL1131480, “Novel antipsychotic agents with dopamine autoreceptor agonist properties: synthesis and pharmacology of 7-[4-(4-phenyl-1-piperazinyl)butoxy]-3,4-dihydro-2(1H)-quinolinone derivatives” (1998)
Active and inactive are the calls of the source. The calls are words filed in the database; no cut-off is given here.

Columns and labels:
Mus musculus [1] = species: Mus musculus; assay: post-synaptic DA receptor antagonist activity was evaluated by inhibition of the apomorphine-induced stereotyped behavior in mice. 51% inhibition at single given dose.; format: functional
In short: (§1)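 Overnight-fasted mice (16-20 h), groups of 10, given compound orally 1 h before apomorphine 1.5 mg/kg sc in 0.9% saline. Stereotypy observed for 1 min every 10 min over 40 min, starting 20 min post-apomorphine, scored by a published scale. ED50 with 95% confidence limits by linear regression, µmol/kg po.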

Mus musculus [2] = species: Mus musculus; assay: post-synaptic DA receptor antagonist activity was evaluated by inhibition of the apomorphine-induced stereotyped behavior in mice. inactive at below given dose; format: functional; in short: as §1
[3] = system: Dopamine D2 receptor (Mus musculus); assay: post-synaptic dopamine […] antagonist activity evaluated by inhibition of the apomorphine-induced stereotyped behavior in mice.
Mus musculus [4] = species: Mus musculus; assay: Inhibition of the GBL-induced increase in DOPA accumulation in mice(DA auto receptor agonist activity); format: functional
[5] = target: T1, Alpha-1 adrenergic receptor (Mus musculus) (UniProt P97714+P97717+P97718); assay: Inhibition of the lethal effects of noradrenaline in mice (alpha-1 induced adrenoceptor antagonist activity); format: functional
T1 sequence (P97714 whole entry, looked up): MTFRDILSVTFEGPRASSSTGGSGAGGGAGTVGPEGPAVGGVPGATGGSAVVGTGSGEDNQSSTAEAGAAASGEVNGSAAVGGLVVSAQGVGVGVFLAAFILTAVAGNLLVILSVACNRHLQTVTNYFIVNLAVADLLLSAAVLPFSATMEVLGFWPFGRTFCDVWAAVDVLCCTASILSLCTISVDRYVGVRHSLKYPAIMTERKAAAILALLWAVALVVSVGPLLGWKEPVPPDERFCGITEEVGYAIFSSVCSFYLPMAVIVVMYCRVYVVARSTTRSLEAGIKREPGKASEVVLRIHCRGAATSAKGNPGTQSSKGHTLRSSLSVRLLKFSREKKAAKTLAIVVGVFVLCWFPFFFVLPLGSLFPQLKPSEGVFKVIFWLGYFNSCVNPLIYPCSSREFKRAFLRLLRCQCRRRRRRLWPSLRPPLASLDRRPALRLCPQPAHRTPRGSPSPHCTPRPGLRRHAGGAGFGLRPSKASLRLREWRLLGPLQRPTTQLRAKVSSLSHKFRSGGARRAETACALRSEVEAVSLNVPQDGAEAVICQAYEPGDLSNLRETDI
T1 sequence (P97717 whole entry, looked up): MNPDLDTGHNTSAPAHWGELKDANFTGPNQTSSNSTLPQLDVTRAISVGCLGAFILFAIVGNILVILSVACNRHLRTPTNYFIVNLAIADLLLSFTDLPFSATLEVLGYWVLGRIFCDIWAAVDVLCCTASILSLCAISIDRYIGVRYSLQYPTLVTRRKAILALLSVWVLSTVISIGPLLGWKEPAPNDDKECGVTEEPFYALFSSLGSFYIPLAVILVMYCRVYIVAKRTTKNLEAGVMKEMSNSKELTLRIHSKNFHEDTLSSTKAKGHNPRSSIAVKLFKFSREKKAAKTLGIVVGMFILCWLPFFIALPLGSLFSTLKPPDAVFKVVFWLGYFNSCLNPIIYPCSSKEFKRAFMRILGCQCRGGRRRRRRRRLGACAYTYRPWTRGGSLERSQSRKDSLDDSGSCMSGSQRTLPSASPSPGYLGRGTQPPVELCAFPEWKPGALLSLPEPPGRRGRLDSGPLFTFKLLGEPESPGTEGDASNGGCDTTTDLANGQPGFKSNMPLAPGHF
T1 sequence (P97718 whole entry, looked up): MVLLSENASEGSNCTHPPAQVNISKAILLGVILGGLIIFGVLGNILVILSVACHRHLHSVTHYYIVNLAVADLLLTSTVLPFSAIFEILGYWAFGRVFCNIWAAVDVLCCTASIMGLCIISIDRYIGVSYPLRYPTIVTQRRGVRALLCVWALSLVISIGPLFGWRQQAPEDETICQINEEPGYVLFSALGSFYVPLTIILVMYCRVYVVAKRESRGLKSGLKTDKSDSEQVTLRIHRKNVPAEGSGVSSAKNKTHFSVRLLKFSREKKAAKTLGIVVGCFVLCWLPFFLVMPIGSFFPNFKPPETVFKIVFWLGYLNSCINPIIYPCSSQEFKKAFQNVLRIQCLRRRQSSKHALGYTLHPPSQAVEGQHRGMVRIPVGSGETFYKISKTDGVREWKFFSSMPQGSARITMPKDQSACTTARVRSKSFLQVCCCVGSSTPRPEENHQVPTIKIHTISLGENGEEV

[6] = target: T1, Alpha-1 adrenergic receptor (Mus musculus); assay: Inhibition of noradrenaline lethal effects in mice as alpha-1 induced adrenoceptor antagonist activity; format: functional
Mus musculus [7] = species: Mus musculus; assay: Inhibition of the GBL-induced increase in DOPA accumulation in mice(DA auto receptor agonist activity); IA = inactive; format: functional, organism-based
Mus musculus [8] = species: Mus musculus; assay: Inhibition of the GBL-induced increase in DOPA synthesis in mice; IA = inactive; format: functional, organism-based
Mus musculus [9] = species: Mus musculus; assay: Induction of catalepsy in mice; format: functional
Rattus norvegicus [10] = species: Rattus norvegicus; assay: Inhibition of the APO-induced stereotyped behavior in rats
Mus musculus [11] = species: Mus musculus; assay: post-synaptic DA receptor antagonist activity was evaluated by inhibition of the apomorphine-induced stereotyped behavior in mice. inactive at single given dose; format: functional; in short: as §1
Mus musculus [12] = species: Mus musculus; assay: post-synaptic DA receptor antagonist activity was evaluated by inhibition of the apomorphine-induced stereotyped behavior in mice. 49% inhibition at single given dose; format: functional; in short: as §1
[13] = ratio between ED50 values of DA receptor antagonist activity and catalepsy.; format: functional
Mus musculus [14] = species: Mus musculus; assay: Induction of catalepsy in mice.; format: functional
Rattus norvegicus [15] = species: Rattus norvegicus; assay: Inhibition of the GBL-induced increase in DOPA synthesis in rats.
Rattus norvegicus [16] = species: Rattus norvegicus; assay: Inhibition of the APO-induced stereotyped behavior in rats.

Cc1cc(Br)ccc1N1CCN(CCCCOc2ccc3c(c2)NC(=O)CC3)CC1
ED50 (Mus musculus [1]): 21 µmol/kg

O=C1CCc2ccc(OCCCCN3CCN(c4ccc(Cl)cc4Cl)CC3)cc2N1
ED50 (Mus musculus [2]): > 7 µmol/kg

Cc1cccc(N2CCN(CCCOc3ccc4c(c3)NC(=O)CC4)CC2)c1C
ED50 [3]: 26 µmol/kg

CCOc1ccccc1N1CCN(CCCCOc2ccc3ccc(O)nc3c2)CC1
ED50 (Mus musculus [4]): > 20 µmol/kg | ED50 [5]: > 127 µmol/kg | ED50 [3]: 0.24 µmol/kg

O=C(CCCN1CCC(O)(c2ccc(Cl)cc2)CC1)c1ccc(F)cc1 [HALOPERIDOL]
ED50 [6]: > 341 µmol/kg | ED50 (Mus musculus [7]): inactive | ED50 (Mus musculus [8]): inactive | ED50 (Mus musculus [9]): 0.9 µmol/kg | ED50 (Rattus norvegicus [10]): 1.1 µmol/kg

Cc1c(O)cccc1N1CCN(CCCCOc2ccc3c(c2)NC(=O)CC3)CC1
ED50 (Mus musculus [11]; read-out: ED50): > 8 µmol/kg

Cc1ccc(Cl)cc1N1CCN(CCCCOc2ccc3c(c2)NC(=O)CC3)CC1
ED50 (Mus musculus [2]): > 23 µmol/kg

O=C1CCc2ccc(OCCCCN3CCN(c4cc(Cl)cc(Cl)c4)CC3)cc2N1
ED50 (Mus musculus [4]): > 22 µmol/kg | ED50 [5]: > 256 µmol/kg

Cc1c(C#N)cccc1N1CCN(CCCCOc2ccc3c(c2)NC(=O)CC3)CC1
ED50 [3]: 4.1 µmol/kg

CC(=O)Nc1cccc(N2CCN(CCCCOc3ccc4c(c3)NC(=O)CC4)CC2)c1C
ED50 (Mus musculus [2]): > 25 µmol/kg

Cc1c(Br)cccc1N1CCN(CCCCOc2ccc3ccc(O)nc3c2)CC1
ED50 [3]: 2.1 µmol/kg

O=C1CCc2ccc(OCCCCN3CCN(c4ccc(Cl)cc4)CC3)cc2N1
ED50 (Mus musculus [2]): > 8 µmol/kg

Oc1ccc2ccc(OCCCCN3CCN(c4cccc(Cl)c4Cl)CC3)cc2n1
ED50 (Mus musculus [4]): > 22 µmol/kg | ED50 [5]: > 287 µmol/kg | ED50 [3]: 0.9 µmol/kg

Cc1c(Br)cccc1N1CCN(CCCCOc2ccc3c(c2)NC(=O)CC3)CC1
ED50 (Mus musculus [4]): 1.3 µmol/kg

N#Cc1ccccc1N1CCN(CCCCOc2ccc3c(c2)NC(=O)CC3)CC1
ED50 (Mus musculus [11]; read-out: ED50): > 23 µmol/kg

Cc1c(F)cccc1N1CCN(CCCCOc2ccc3c(c2)NC(=O)CC3)CC1
ED50 (Mus musculus [12]): 7.2 µmol/kg

O=C1CCc2ccc(OCCCCN3CCN(c4cc(Cl)cc(Cl)c4Cl)CC3)cc2N1
ED50 (Mus musculus [4]): > 21 µmol/kg | ED50 [6]: > 265 µmol/kg

Cc1c(Cl)cccc1N1CCN(CCCCOc2ccc3ccc(O)nc3c2)CC1
ED50 (Mus musculus [4]): 20.1 µmol/kg | Ratio [13]: 4.5 | ED50 [5]: > 299 µmol/kg | ED50 [3]: 2.8 µmol/kg | ED50 (Mus musculus [9]): 12.6 µmol/kg

Cc1cccc(N2CCN(CCCCOc3ccc4c(c3)NC(=O)CC4)CC2)c1Cl
ED50 (Mus musculus [4]): > 23 µmol/kg | ED50 (Mus musculus [14]): 1.4 µmol/kg | ED50 [5]: > 150 µmol/kg

Cc1cccc(N2CCN(CCCOc3ccc4ccc(O)nc4c3)CC2)c1C
ED50 (Mus musculus [4]): 3.5 µmol/kg | ED50 [6]: 151 µmol/kg | ED50 (Rattus norvegicus [15]): 15.1 µmol/kg | ED50 (Rattus norvegicus [16]): 1860 µmol/kg | Ratio [13]: > 1.4 | ED50 [3]: 41.3 µmol/kg

Cc1c(N)cccc1N1CCN(CCCCOc2ccc3c(c2)NC(=O)CC3)CC1
ED50 (Mus musculus [2]): > 25 µmol/kg

O=C1CCc2ccc(OCCCCN3CCN(c4ccccc4[N+](=O)[O-])CC3)cc2N1
ED50 (Mus musculus [2]): > 7 µmol/kg

Cc1ccc(N2CCN(CCCCOc3ccc4c(c3)NC(=O)CC4)CC2)cc1Cl
ED50 (Mus musculus [2]): > 7 µmol/kg

Cc1cccc(N2CCN(CCCCOc3ccc4c(c3)NC(=O)CC4)CC2)c1Br
ED50 (Mus musculus [4]): > 21 µmol/kg

Cc1c(N2CCN(CCCCOc3ccc4c(c3)NC(=O)CC4)CC2)cccc1[N+](=O)[O-]
ED50 (Mus musculus [4]): > 23 µmol/kg | ED50 [6]: > 146 µmol/kg | Ratio [13]: 8.7 | ED50 [3]: 0.7 µmol/kg | ED50 (Mus musculus [9]): 5.9 µmol/kg

Cc1c(Cl)cccc1N1CCN(CCCCCOc2ccc3c(c2)NC(=O)CC3)CC1
ED50 (Mus musculus [2]): > 23 µmol/kg

O=C1CCc2cc(OCCCCN3CCN(c4cccc(Cl)c4Cl)CC3)ccc2N1
ED50 (Mus musculus [2]): > 22 µmol/kg

O=C1CCc2ccc(OCCCCN3CCN(c4ccccc4)CC3)cc2N1
ED50 (Mus musculus [2]): > 28 µmol/kg

Cc1cccc(N2CCN(CCCCOc3ccc4c(c3)NC(=O)CC4)CC2)c1C
ED50 (Mus musculus [4]): 9.1 µmol/kg | ED50 [5]: > 314 µmol/kg | ED50 (Mus musculus [9]): 13.5 µmol/kg

O=C1CCc2ccc(OCCCCN3CCN(c4ccc(Cl)c(Cl)c4)CC3)cc2N1
ED50 (Mus musculus [11]; read-out: ED50): > 7 µmol/kg

O=C1CCc2c(cccc2OCCCCN2CCN(c3cccc(Cl)c3Cl)CC2)N1
ED50 (Mus musculus [11]; read-out: ED50): > 22 µmol/kg

Cc1cccc(N2CCN(CCCCOc3ccc4ccc(O)nc4c3)CC2)c1C
ED50 (Mus musculus [4]): 3.9 µmol/kg | Ratio [13]: 3.1 | ED50 [5]: > 156 µmol/kg | ED50 [3]: 3.4 µmol/kg | ED50 (Mus musculus [9]): 10.5 µmol/kg

Cc1c(Cl)cccc1N1CCN(CCCCOc2ccc3c(c2)NC(=O)CC3)CC1
ED50 (Mus musculus [4]): 3.5 µmol/kg | ED50 [6]: > 299 µmol/kg | ED50 (Mus musculus [9]): 5.6 µmol/kg

CN(C)CCCN1c2ccccc2Sc2ccc(Cl)cc21 [CHLORPROMAZINE]
ED50 [6]: 19.7 µmol/kg | ED50 (Mus musculus [7]): inactive | ED50 (Mus musculus [8]): inactive | ED50 (Rattus norvegicus [10]): 28.4 µmol/kg

CCOc1ccccc1N1CCN(CCCCOc2ccc3c(c2)NC(=O)CC3)CC1
ED50 (Mus musculus [4]): 0.65 µmol/kg | ED50 [6]: 7 µmol/kg | ED50 (Mus musculus [9]): 4.4 µmol/kg

O=C1CCc2ccc(OCCCCN3CCN(c4cccc(Cl)c4Cl)CC3)cc2N1 [ARIPIPRAZOLE]
ED50 (Mus musculus [4]): 5.1 µmol/kg | ED50 (Rattus norvegicus [15]): 6.9 µmol/kg | ED50 (Mus musculus [11]): > 22 µmol/kg | ED50 [5]: > 286 µmol/kg | ED50 (Rattus norvegicus [10]): 11.8 µmol/kg

Nc1ccccc1N1CCN(CCCCOc2ccc3c(c2)NC(=O)CC3)CC1
ED50 (Mus musculus [11]; read-out: ED50): > 25 µmol/kg

O=C1CCc2ccc(OCCCCN3CCN(c4c(Cl)cccc4Cl)CC3)cc2N1
ED50 (Mus musculus [11]; read-out: ED50): > 7 µmol/kg
